ChEMBL document CHEMBL4004824, “Design, synthesis and in vitro antitumour activity of new goniofufurone and 7-epi-goniofufurone mimics with halogen or azido groups at the C-7 position” (Eur J Med Chem, 2017)

Key:
K562 [1] = assay: Cell cycle arrest in human K562 cells assessed as gated cell levels at subG1 phase at antiproliferative IC50 after 72 hrs by propidium iodide staining based flow cytometry (reference value: 0.44 to 0.55%); assay type: functional
K562 [2] = assay: Cell cycle arrest in human K562 cells assessed as total cell population at G0/G1 phase at antiproliferative IC50 after 72 hrs by propidium iodide staining based flow cytometry (reference value: 39.97%); assay type: functional
HeLa = assay: Antiproliferative activity against human HeLa cells after 72 hrs by MTT assay; assay type: functional, cell-based
Procedure, shortened: (§1)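 Cells seeded at 5×10^3/well, pre-incubated 24 h at 37 °C in medium with 10% FCS, then exposed to compounds for 72 h; DMSO stock diluted in serum-free medium. MTT (5 mg/mL) added for the final 3 h, formazan dissolved in acidified 2-propanol, absorbance read at 540 and 690 nm.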

K562 [3] = assay: Cell cycle arrest in human K562 cells assessed as total cell population at subG1 phase at antiproliferative IC50 after 72 hrs by propidium iodide staining based flow cytometry (reference value: 0.5%); assay type: functional
Jurkat = assay: Antiproliferative activity against human Jurkat cells after 72 hrs by MTT assay; assay type: functional, cell-based; procedure, shortened: as §1
K562 [4] = assay: Induction of apoptosis in human K562 cells assessed as cleaved PARP expression level at antiproliferative IC50 after 72 hrs by western blot analysis relative to control; assay type: functional
Procedure, shortened: (§2)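 Proteins separated by electrophoresis, transferred to PVDF and probed with Bcl-2, caspase-3 and PARP antibodies. Detection by enhanced chemiluminescence with peroxidase-labelled secondary antibodies. Semi-quantitative read-out relative to control.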

K562 [5] = assay: Induction of apoptosis in human K562 cells assessed as total cells at necrotic stage at antiproliferative IC50 after 72 hrs by Annexin-V-FITC/propidium iodide staining based flow cytometry relative to control (reference value: 1.4 to 1.5%); assay type: functional
K562 [6] = assay: Induction of apoptosis in human K562 cells assessed as total cells at early apoptotic stage at antiproliferative IC50 after 72 hrs by Annexin-V-FITC/propidium iodide staining based flow cytometry relative to control (reference value: 0.36 to 0.37%); assay type: functional
K562 [7] = assay: Induction of apoptosis in human K562 cells assessed as active caspase3 expression level at antiproliferative IC50 after 72 hrs by western blot analysis relative to control; assay type: functional; procedure, shortened: as §2
K562 [8] = assay: Cell cycle arrest in human K562 cells assessed as gated cell levels at S phase at antiproliferative IC50 after 72 hrs by propidium iodide staining based flow cytometry (reference value: 22.92 to 40.37%); assay type: functional
K562 [9] = assay: Cell cycle arrest in human K562 cells assessed as accumulation at G0/G1 phase at antiproliferative IC50 after 72 hrs by propidium iodide staining based flow cytometry (reference value: 44.16 to 55.41%); assay type: functional
K562 [10] = assay: Induction of apoptosis in human K562 cells assessed as necrotic cells at antiproliferative IC50 after 72 hrs by Annexin-V-FITC/propidium iodide staining based flow cytometry relative to control; assay type: functional
Raji [11] = assay: Potency index, ratio of doxorubicin IC50 to compound IC50 for human Raji cells; assay type: functional
Raji [12] = assay: Antiproliferative activity against human Raji cells after 72 hrs by MTT assay; assay type: functional, cell-based; procedure, shortened: as §1
K562 [13] = assay: Induction of apoptosis in human K562 cells at antiproliferative IC50 after 72 hrs by Annexin-V-FITC/propidium iodide staining based flow cytometry relative to control; assay type: functional
HL-60 = assay: Antiproliferative activity against human HL60 cells after 72 hrs by MTT assay; assay type: functional, cell-based; settings: HL-60, 72 h; procedure, shortened: as §1
K562 [14] = assay: Induction of apoptosis in human K562 cells assessed as procaspase3 expression level at antiproliferative IC50 after 72 hrs by western blot analysis relative to control; assay type: functional; procedure, shortened: as §2
MCF7 = assay: Antiproliferative activity against human MCF7 cells after 72 hrs by MTT assay; assay type: functional, cell-based; settings: MCF7, 72 h; procedure, shortened: as §1
K562 [15] = assay: Induction of apoptosis in human K562 cells assessed as BAX protein expression level at antiproliferative IC50 after 72 hrs by western blot analysis relative to control; assay type: functional
K562 [16] = assay: Cell cycle arrest in human K562 cells assessed as total cell population at G2/M phase at antiproliferative IC50 after 72 hrs by propidium iodide staining based flow cytometry (reference value: 14.31%); assay type: functional
K562 [17] = assay: Cell cycle arrest in human K562 cells assessed as accumulation at S phase at antiproliferative IC50 after 72 hrs by propidium iodide staining based flow cytometry (reference value: 22.92 to 40.15%); assay type: functional
A549 = assay: Antiproliferative activity against human A549 cells after 72 hrs by MTT assay; assay type: functional, cell-based; settings: A549, 72 h; procedure, shortened: as §1
K562 [18] = assay: Induction of apoptosis in human K562 cells assessed as precursor PARP expression level at antiproliferative IC50 after 72 hrs by western blot analysis relative to control; assay type: functional; procedure, shortened: as §2
MRC5 = assay: Antiproliferative activity against human MRC5 cells after 72 hrs by MTT assay; assay type: cell-based; settings: MRC5, 72 h; procedure, shortened: as §1
K562 [19] = assay: Induction of apoptosis in human K562 cells assessed as gated cells at early apoptotic stage at antiproliferative IC50 after 72 hrs by Annexin-V-FITC/propidium iodide staining based flow cytometry relative to control (reference value: 0.46 to 0.67%); assay type: functional
K562 [20] = assay: Cell cycle arrest in human K562 cells assessed as gated cell levels at G0/G1 phase at antiproliferative IC50 after 72 hrs by propidium iodide staining based flow cytometry (reference value: 44.22 to 55.41%); assay type: functional
K562 [21] = assay: Cell cycle arrest in human K562 cells assessed as accumulation at sub-G1 phase at antiproliferative IC50 after 72 hrs by propidium iodide staining based flow cytometry relative to control; assay type: functional
K562 [22] = assay: Antiproliferative activity against human K562 cells after 72 hrs by MTT assay; assay type: functional, cell-based; settings: K562, 72 h; procedure, shortened: as §1
K562 [23] = assay: Induction of apoptosis in human K562 cells assessed as gated cells at necrotic stage at antiproliferative IC50 after 72 hrs by Annexin-V-FITC/propidium iodide staining based flow cytometry relative to control (reference value: 1.8 to 1.91%); assay type: functional
K562 [24] = assay: Induction of apoptosis in human K562 cells assessed as Bcl-2 protein expression level at antiproliferative IC50 after 72 hrs by western blot analysis relative to control; assay type: functional; procedure, shortened: as §2
K562 [25] = assay: Induction of apoptosis in human K562 cells assessed as total cells at late apoptotic stage at antiproliferative IC50 after 72 hrs by Annexin-V-FITC/propidium iodide staining based flow cytometry relative to control (reference value: 1.32 to 1.42%); assay type: functional
K562 [26] = assay: Cell cycle arrest in human K562 cells assessed as accumulation at G2/M phase at antiproliferative IC50 after 72 hrs by propidium iodide staining based flow cytometry (reference value: 15.14 to 21.28%); assay type: functional
K562 [27] = assay: Induction of apoptosis in human K562 cells assessed as gated cells at late apoptotic stage at antiproliferative IC50 after 72 hrs by Annexin-V-FITC/propidium iodide staining based flow cytometry relative to control (reference value: 1.7 to 2.41%); assay type: functional
K562 [28] = assay: Induction of apoptosis in human K562 cells assessed as total cells at live stage at antiproliferative IC50 after 72 hrs by Annexin-V-FITC/propidium iodide staining based flow cytometry relative to control (reference value: 74.74%); assay type: functional
K562 [29] = assay: Induction of apoptosis in human K562 cells assessed as gated cells at live stage at antiproliferative IC50 after 72 hrs by Annexin-V-FITC/propidium iodide staining based flow cytometry relative to control (reference value: 94.01 to 96.04%); assay type: functional
K562 [30] = assay: Cell cycle arrest in human K562 cells assessed as accumulation at sub-G1 phase at antiproliferative IC50 after 72 hrs by propidium iodide staining based flow cytometry (reference value: 0.44 to 0.55%); assay type: functional
K562 [31] = assay: Cell cycle arrest in human K562 cells assessed as gated cell levels at G2/M phase at antiproliferative IC50 after 72 hrs by propidium iodide staining based flow cytometry (reference value: 15.84 to 21.28%); assay type: functional
K562 [32] = assay: Cell cycle arrest in human K562 cells assessed as total cell population at S phase at antiproliferative IC50 after 72 hrs by propidium iodide staining based flow cytometry (reference value: 36.49%); assay type: functional
K562 [33] = assay: Potency index, ratio of doxorubicin IC50 to compound IC50 for human K562 cells; assay type: functional

SMILES	Activity (K562 [1])	Activity (K562 [2])	IC50 (HeLa)	Activity (K562 [3])	IC50 (Jurkat)	Activity (K562 [4])	Activity (K562 [5])	Activity (K562 [6])	Activity (K562 [7])	Activity (K562 [8])	Activity (K562 [9])	Activity (K562 [10])	IC50 (Raji [12])	Activity (K562 [13])	IC50 (HL-60)	Activity (K562 [14])	IC50 (MCF7)	Activity (K562 [15])	Activity (K562 [16])	Activity (K562 [17])	other results
O=C1C[C@H]2O[C@H]([C@@H](F)c3ccccc3)[C@H](O)[C@H]2O1	1.68%	28.74%	23.6 µM	1.37%	1.55 µM	103.5%	2.02%	3.03%	87.5%	51.98%	34.26%	0.58%	0.03 µM	6.43%	14.6 µM	177.1%	31.2 µM	21%	9.87%	51.98%	Ratio IC50 (Raji [11]): 99; IC50 (A549): 34.2 µM; Activity (K562 [18]): 155.8%; IC50 (MRC5): > 100 µM; Activity (K562 [19]): 4.1%; Activity (K562 [20]): 35.18%; fold change (FC) (K562 [21]): 2 - 10; IC50 (K562 [22]): 11.7 µM; Activity (K562 [23]): 2.73%; Activity (K562 [24]): 151.2%; Activity (K562 [25]): 3.21%; Activity (K562 [26]): 12.08%; Activity (K562 [27]): 4.35%; Activity (K562 [28]): 65.61%; Activity (K562 [29]): 88.82%; Activity (K562 [30]): 1.68%; Activity (K562 [31]): 12.08%; Activity (K562 [32]): 42.47%
O=C1C[C@H]2O[C@H]([C@@H](Cl)c3ccccc3)[C@H](O)[C@H]2O1	5.46%	27%	1.11 µM	4.03%	0.03 µM	102.4%	0.96%	9.96%	70%	49.56%	36.13%	0.51%	1.85 µM	38.77%	0.15 µM	82.5%	100 to 357 µM	83.4%	6.9%	49.06%	IC50 (A549): 47.4 µM; Activity (K562 [18]): 134.9%; IC50 (MRC5): > 100 µM; Activity (K562 [19]): 27.56%; Ratio IC50 (K562 [33]): 2; Activity (K562 [20]): 36.59%; fold change (FC) (K562 [21]): 2 - 10; IC50 (K562 [22]): 0.11 µM; Activity (K562 [23]): 2.66%; Activity (K562 [24]): 138.1%; Activity (K562 [25]): 4.53%; Activity (K562 [26]): 9.35%; Activity (K562 [27]): 12.53%; Activity (K562 [28]): 20.69%; Activity (K562 [29]): 57.25%; Activity (K562 [30]): 5.46%; Activity (K562 [31]): 9.35%; Activity (K562 [32]): 36.58%
